The record followed here is ChEMBL document CHEMBL2040757, “New N-arylamino biquinoline derivatives: synthesis, antimicrobial, antituberculosis, and antimalarial evaluation” (Eur J Med Chem, 2012).

In one assay the test system is Bacillus subtilis. Kind of assay: Antibacterial activity against Bacillus subtilis MTCC 441 by broth microdilution method. The assay is classed as functional. The method, boiled down:
(§1)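 Broth microdilution per NCCLS, with serial dilutions in Mueller Hinton broth and DMSO as diluent. Tubes were incubated overnight at 37 °C. MIC was the lowest concentration giving no visible growth, with the control organism's MIC read to verify concentrations. Tubes without growth were subcultured overnight at 37 °C to judge bacteriostatic versus bactericidal action.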
On the technique in general: In broth dilution the organism is exposed to a series of concentrations in liquid medium.

A further assay deals with Clostridium tetani. The assay is described as follows: Antibacterial activity against Clostridium tetani MTCC 449 by broth microdilution method. Format: functional.
The subject of another assay is Streptococcus pneumoniae. Kind of assay: Antibacterial activity against Streptococcus pneumoniae MTCC 1936 by broth microdilution method. Format: functional. The method, boiled down: as §1
The test system of the next assay is Escherichia coli. Kind of assay: Antibacterial activity against Escherichia coli MTCC 443 by broth microdilution method. Format: functional. The method in brief:
as §1

Another assay has as its system Salmonella typhi. The assay is described as follows: Antibacterial activity against Salmonella typhi MTCC 98 by broth microdilution method. The assay is classed as functional, Salmonella enterica subsp. enterica serovar Typhi. To be noted: Salmonella enterica.
The next assay relates to Vibrio cholerae. Kind of assay: Antibacterial activity against Vibrio cholerae MTCC 3906 by broth microdilution method. Format: functional.
The next assay relates to Aspergillus fumigatus. Kind of assay: Antifungal activity against Aspergillus fumigatus MTCC 3008 by broth microdilution method. Format: functional.
Another assay relates to Candida albicans. Kind of assay: Antifungal activity against Candida albicans MTCC 227 by broth microdilution method. Format: functional.
Assay [1] concerns Mycobacterium tuberculosis. The assay is described as follows: Growth inhibition of Mycobacterium tuberculosis H37Rv at 6.25 ug/mL after 12 to 28 days relative to control. The assay is classed as functional.
Another assay deals with Plasmodium falciparum. Kind of assay: Antimalarial activity against trophozoite stage of chloroquine-sensitive Plasmodium falciparum 3D7 infected in human erythrocytes after 48 hrs. Format: functional, organism-based. Conditions: 3D7, 48 h. The method in brief:
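Parasites were kept in continuous culture in A+ human erythrocytes in RPMI with 10% human serum. Sorbitol-synchronized trophozoites at 1–2% parasitaemia and 2.5% haematocrit were exposed to serial dilutions (maximum 1 mg/ml; 0.02% final DMSO) for 48 h at 37 °C. Growth inhibition was measured; chloroquine and quinine served as positive controls. IC50 came from duplicate experiments.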

Values after ≈ are worked out from the molar mass of the structure shown.

As usually defined, the MIC is the least concentration at which growth counts as inhibited. Low values mean a more susceptible organism, high ones a less susceptible organism. As usually defined, the inhibition is the percentage by which the read-out fell short of the control. Lower therefore signals a weak effect. Usually IC50 stands for the midpoint of a concentration-inhibition curve. Consider `CC1(C)CC(=O)C2=C(C1)N(Nc1ccc(Br)cc1)C(N)=C(C#N)C2c1cc2ccccc2nc1Cl` (centres undefined), for which the MIC was 200 µg/mL (≈ 364 µM) in the assay with Bacillus subtilis; 500 µg/mL (≈ 911 µM) in the assay on Clostridium tetani; 100 µg/mL (≈ 182 µM) with Streptococcus pneumoniae; 250 µg/mL (≈ 455 µM) in the assay on Escherichia coli; 250 µg/mL (≈ 455 µM) with Salmonella typhi; 100 µg/mL (≈ 182 µM) in the assay with Vibrio cholerae. Moreover, the MIC with Aspergillus fumigatus and with Candida albicans was over 1000 µg/mL in each case. Moreover, at 6.25 µg/mL the inhibition in assay [1] was 33%. Moreover, it took 0.54 µg/mL (≈ 0.984 µM) to reach half-maximal inhibition in the assay on Plasmodium falciparum (IC50).

As for `CC1(C)S[C@@H]2[C@H](NC(=O)[C@H](N)c3ccccc3)C(=O)N2[C@H]1C(=O)O` [AMPICILLIN], the MIC in the assay on Bacillus subtilis was 250 µg/mL (≈ 715 µM); against Clostridium tetani, 250 µg/mL (≈ 715 µM); against Streptococcus pneumoniae, 100 µg/mL (≈ 286 µM); against Escherichia coli, 100 µg/mL (≈ 286 µM); in the assay on Salmonella typhi, 100 µg/mL (≈ 286 µM); against Vibrio cholerae, 100 µg/mL (≈ 286 µM).

`COc1ccc(NN2C(N)=C(C#N)C(c3cc4cc(Cl)ccc4nc3Cl)C3=C2CC(C)(C)CC3=O)cc1` (centres undefined): the minimal inhibitory concentration (MIC) worked out at 250 µg/mL (≈ 468 µM) in the assay on Bacillus subtilis; 200 µg/mL (≈ 374 µM) with Clostridium tetani; 250 µg/mL (≈ 468 µM) in the assay on Streptococcus pneumoniae; 250 µg/mL (≈ 468 µM) against Escherichia coli; 200 µg/mL (≈ 374 µM) against Salmonella typhi; 250 µg/mL (≈ 468 µM) with Vibrio cholerae. In addition, the minimal inhibitory concentration (MIC) in the assay with Aspergillus fumigatus was over 1000 µg/mL; in the assay on Candida albicans, 100 µg/mL (≈ 187 µM). Further, 6.25 µg/mL produced 22% inhibition in assay [1]. Besides, the half-inhibitory concentration (IC50) with Plasmodium falciparum was 0.026 µg/mL (≈ 0.0486 µM).

With `COC1=CC(=O)C[C@@H](C)[C@]12Oc1c(Cl)c(OC)cc(OC)c1C2=O` [GRISEOFULVIN], the MIC in the assay with Aspergillus fumigatus turned out to be 100 µg/mL (≈ 283 µM); in the assay with Candida albicans, 500 µg/mL (≈ 1420 µM).

`COc1ccc2nc(Cl)c(C3C(C#N)=C(N)N(Nc4ccc(F)cc4)C4=C3C(=O)CC(C)(C)C4)cc2c1` (centres undefined): the MIC turned out to be 250 µg/mL (≈ 483 µM) against Bacillus subtilis; 500 µg/mL (≈ 965 µM) with Clostridium tetani; 200 µg/mL (≈ 386 µM) against Streptococcus pneumoniae; 125 µg/mL (≈ 241 µM) against Escherichia coli; 125 µg/mL (≈ 241 µM) against Salmonella typhi; 100 µg/mL (≈ 193 µM) in the assay on Vibrio cholerae. The minimum inhibitory concentration (MIC) is 500 µg/mL (≈ 965 µM) in the assay on Aspergillus fumigatus and 250 µg/mL (≈ 483 µM) with Candida albicans. Moreover, the inhibition at 6.25 µg/mL in assay [1] turned out to be 22%. In the assay with Plasmodium falciparum, this molecule registered a half-inhibitory concentration (IC50) of 0.25 µg/mL (≈ 0.483 µM).

As for `Cc1ccc2nc(Cl)c(C3C(C#N)=C(N)N(Nc4ccccc4)C4=C3C(=O)CC(C)(C)C4)cc2c1` (centres undefined), the minimal inhibitory concentration (MIC) in the assay with Bacillus subtilis worked out at 500 µg/mL (≈ 1030 µM); against Clostridium tetani, 500 µg/mL (≈ 1030 µM); with Streptococcus pneumoniae, 250 µg/mL (≈ 517 µM); in the assay with Escherichia coli, 100 µg/mL (≈ 207 µM); against Salmonella typhi, 200 µg/mL (≈ 413 µM); in the assay on Vibrio cholerae it was 250 µg/mL (≈ 517 µM). Also, the values for the minimum inhibitory concentration (MIC) against Aspergillus fumigatus and in the assay with Candida albicans were over 1000 µg/mL and 500 µg/mL (≈ 1030 µM), respectively. This molecule also registered an inhibition at 6.25 µg/mL in [1] of 12%. In addition, in the assay with Plasmodium falciparum, the IC50 is 0.15 µg/mL (≈ 0.31 µM).

`C=C[C@H]1CN2CC[C@H]1C[C@H]2[C@H](O)c1ccnc2ccc(OC)cc12` [QUININE] yielded a 50% inhibitory concentration (IC50) in the assay with Plasmodium falciparum of 0.268 µg/mL (≈ 0.826 µM).

Regarding `COc1ccc2nc(Cl)c(C3C(C#N)=C(N)N(Nc4ccc(Cl)cc4)C4=C3C(=O)CC(C)(C)C4)cc2c1` (centres undefined), the minimal inhibitory concentration (MIC) against Bacillus subtilis is 100 µg/mL (≈ 187 µM); with Clostridium tetani, 200 µg/mL (≈ 374 µM); in the assay on Streptococcus pneumoniae, 100 µg/mL (≈ 187 µM); in the assay on Escherichia coli, 250 µg/mL (≈ 468 µM); against Salmonella typhi, 100 µg/mL (≈ 187 µM); with Vibrio cholerae it was 100 µg/mL (≈ 187 µM). The MIC in the assay with Aspergillus fumigatus and with Candida albicans was over 1000 µg/mL throughout. The same molecule showed an inhibition at 6.25 µg/mL in assay [1] of 21%. Moreover, half-maximal inhibition in the assay with Plasmodium falciparum (IC50) was put at 0.009 µg/mL (≈ 0.0168 µM).

With `Cc1ccc2nc(Cl)c(C3C(C#N)=C(N)N(Nc4ccc(Br)cc4)C4=C3C(=O)CC(C)(C)C4)cc2c1` (centres undefined), the MIC with Bacillus subtilis amounted to 200 µg/mL (≈ 355 µM); in the assay on Clostridium tetani it was 250 µg/mL (≈ 444 µM); in the assay on Streptococcus pneumoniae, 250 µg/mL (≈ 444 µM); in the assay on Escherichia coli, 250 µg/mL (≈ 444 µM); against Salmonella typhi it was 250 µg/mL (≈ 444 µM); in the assay with Vibrio cholerae, 250 µg/mL (≈ 444 µM). The minimum inhibitory concentration (MIC) in the assay with Aspergillus fumigatus was over 1000 µg/mL; against Candida albicans, 250 µg/mL (≈ 444 µM). In addition, the inhibition at 6.25 µg/mL in [1] is 47%. Besides, the IC50 in the assay on Plasmodium falciparum was found to be 0.012 µg/mL (≈ 0.0213 µM).

`CC1(C)CC(=O)C2=C(C1)N(Nc1ccccc1)C(N)=C(C#N)C2c1cc2ccccc2nc1Cl` (centres undefined): the minimal inhibitory concentration (MIC) was found to be 200 µg/mL (≈ 426 µM) against Bacillus subtilis; 250 µg/mL (≈ 532 µM) against Clostridium tetani; 200 µg/mL (≈ 426 µM) in the assay with Streptococcus pneumoniae; 200 µg/mL (≈ 426 µM) against Escherichia coli; 250 µg/mL (≈ 532 µM) against Salmonella typhi; 250 µg/mL (≈ 532 µM) with Vibrio cholerae. Moreover, the figures for the MIC in the assay on Aspergillus fumigatus and against Candida albicans were over 1000 µg/mL and 500 µg/mL (≈ 1060 µM), respectively. The molecule further showed an inhibition at 6.25 µg/mL in assay [1] of 8%. Further, the concentration for half-maximal inhibition (IC50) with Plasmodium falciparum worked out at 0.015 µg/mL (≈ 0.0319 µM).

Turning to `COc1ccc(NN2C(N)=C(C#N)C(c3cc4ccccc4nc3Cl)C3=C2CC(C)(C)CC3=O)cc1` (centres undefined), the MIC against Bacillus subtilis was determined as 500 µg/mL (≈ 1000 µM); against Clostridium tetani it was 250 µg/mL (≈ 500 µM); in the assay on Streptococcus pneumoniae, 200 µg/mL (≈ 400 µM); against Escherichia coli, 250 µg/mL (≈ 500 µM); in the assay with Salmonella typhi, 200 µg/mL (≈ 400 µM); in the assay with Vibrio cholerae, 250 µg/mL (≈ 500 µM). The MIC against Aspergillus fumigatus and in the assay with Candida albicans was over 1000 µg/mL each time. The inhibition at 6.25 µg/mL in [1] came to 44%. The molecule further came in with an IC50 in the assay on Plasmodium falciparum of 0.025 µg/mL (≈ 0.05 µM).
